Test results published in ChEMBL document CHEMBL5058577, “EUbOPEN Chemogenomics Library 2 (Multiplex)” (2022).

Tested on: Fibroblast
Test: Multiplex assay against human fibroblast
Type: toxicity, cell-based
Outline: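 Cells stained live at seeding with Hoechst33342, BioTracker Green Microtubule Cytoskeleton Dye, MitoTracker Red and Annexin V Alexa Fluor 680 were imaged on a CQ1 microscope at 37°C and 5% CO2 after compound addition. Their classification by CellPathfinder machine-learning gating ran from Hoechst high-intensity objects versus normal cells, to healthy, pyknosed or fragmented nuclei among normal cells, to mitotic or apoptotic among pyknosed cells. Tubulin, mitochondrial-mass and membrane-permeability phenotypes are per cents of healthy-nucleus cells.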

[1] = 12 h, 1 µM, compound concentration 1 uM, replicate 1
[2] = 12 h, 1 µM, compound concentration 1 uM, replicate 2
[3] = 12 h, 10 µM, compound concentration 10 uM, replicate 1
[4] = 12 h, 10 µM, compound concentration 10 uM, replicate 2
[5] = 24 h, 1 µM, compound concentration 1 uM, replicate 1
[6] = 24 h, 1 µM, compound concentration 1 uM, replicate 2
[7] = 24 h, 10 µM, compound concentration 10 uM, replicate 1
[8] = 24 h, 10 µM, compound concentration 10 uM, replicate 2
[9] = 48 h, 1 µM, compound concentration 1 uM, replicate 1
[10] = 48 h, 1 µM, compound concentration 1 uM, replicate 2
[11] = 48 h, 10 µM, compound concentration 10 uM, replicate 1
[12] = 48 h, 10 µM, compound concentration 10 uM, replicate 2

CC(=O)Nc1cccc2c1c(Sc1ccc(Cl)cc1)c(C)n2CC(=O)O [AZD1981]
Population Apoptotic (%) [1]: 27%
Population Fragmented Nuclei (%) [1]: 18%
Population Healthy Nuclei (%) [1]: 61%
Population Hoechst High Intensity Objects (%) [1]: 1%
Population Membrane Permeable-Phenotype (%) [1]: 2%
Population Mitochondria Different-Phenotype (%) [1]: 9%
Population Mitotic Cells (%) [1]: 72%
Population Normal (%) [1]: 98%
Population Pyknosed Nuclei (%) [1]: 19%
Population Tubulin-Different-Phenotype (%) [1]: 33%
Total Cell Count [1]: 173
Population Apoptotic (%) [2]: 37%
Population Fragmented Nuclei (%) [2]: 31%
Population Healthy Nuclei (%) [2]: 47%
Population Hoechst High Intensity Objects (%) [2]: 3%
Population Membrane Permeable-Phenotype (%) [2]: 14%
Population Mitochondria Different-Phenotype (%) [2]: 7%
Population Mitotic Cells (%) [2]: 62%
Population Normal (%) [2]: 96%
Population Pyknosed Nuclei (%) [2]: 21%
Population Tubulin-Different-Phenotype (%) [2]: 55%
Total Cell Count [2]: 118
Population Apoptotic (%) [3]: 40%
Population Fragmented Nuclei (%) [3]: 16%
Population Healthy Nuclei (%) [3]: 64%
Population Hoechst High Intensity Objects (%) [3]: 3%
Population Membrane Permeable-Phenotype (%) [3]: 2%
Population Mitochondria Different-Phenotype (%) [3]: 3%
Population Mitotic Cells (%) [3]: 60%
Population Normal (%) [3]: 96%
Population Pyknosed Nuclei (%) [3]: 19%
Population Tubulin-Different-Phenotype (%) [3]: 24%
Total Cell Count [3]: 133
Population Apoptotic (%) [4]: 33%
Population Fragmented Nuclei (%) [4]: 35%
Population Healthy Nuclei (%) [4]: 42%
Population Hoechst High Intensity Objects (%) [4]: 4%
Population Membrane Permeable-Phenotype (%) [4]: 8%
Population Mitochondria Different-Phenotype (%) [4]: 0%
Population Mitotic Cells (%) [4]: 66%
Population Normal (%) [4]: 95%
Population Pyknosed Nuclei (%) [4]: 22%
Population Tubulin-Different-Phenotype (%) [4]: 35%
Total Cell Count [4]: 112
Population Apoptotic (%) [5]: 53%
Population Fragmented Nuclei (%) [5]: 19%
Population Healthy Nuclei (%) [5]: 63%
Population Hoechst High Intensity Objects (%) [5]: 6%
Population Membrane Permeable-Phenotype (%) [5]: 2%
Population Mitochondria Different-Phenotype (%) [5]: 2%
Population Mitotic Cells (%) [5]: 46%
Population Normal (%) [5]: 93%
Population Pyknosed Nuclei (%) [5]: 16%
Population Tubulin-Different-Phenotype (%) [5]: 28%
Total Cell Count [5]: 168
Population Apoptotic (%) [6]: 36%
Population Fragmented Nuclei (%) [6]: 30%
Population Healthy Nuclei (%) [6]: 53%
Population Hoechst High Intensity Objects (%) [6]: 3%
Population Membrane Permeable-Phenotype (%) [6]: 7%
Population Mitochondria Different-Phenotype (%) [6]: 7%
Population Mitotic Cells (%) [6]: 63%
Population Normal (%) [6]: 96%
Population Pyknosed Nuclei (%) [6]: 15%
Population Tubulin-Different-Phenotype (%) [6]: 53%
Total Cell Count [6]: 128
Population Apoptotic (%) [7]: 41%
Population Fragmented Nuclei (%) [7]: 13%
Population Healthy Nuclei (%) [7]: 68%
Population Hoechst High Intensity Objects (%) [7]: 4%
Population Membrane Permeable-Phenotype (%) [7]: 2%
Population Mitochondria Different-Phenotype (%) [7]: 5%
Population Mitotic Cells (%) [7]: 58%
Population Normal (%) [7]: 95%
Population Pyknosed Nuclei (%) [7]: 18%
Population Tubulin-Different-Phenotype (%) [7]: 17%
Total Cell Count [7]: 135
Population Apoptotic (%) [8]: 55%
Population Fragmented Nuclei (%) [8]: 36%
Population Healthy Nuclei (%) [8]: 43%
Population Hoechst High Intensity Objects (%) [8]: 6%
Population Membrane Permeable-Phenotype (%) [8]: 14%
Population Mitochondria Different-Phenotype (%) [8]: 0%
Population Mitotic Cells (%) [8]: 45%
Population Normal (%) [8]: 93%
Population Pyknosed Nuclei (%) [8]: 20%
Population Tubulin-Different-Phenotype (%) [8]: 40%
Total Cell Count [8]: 104
Population Apoptotic (%) [9]: 54%
Population Fragmented Nuclei (%) [9]: 23%
Population Healthy Nuclei (%) [9]: 61%
Population Hoechst High Intensity Objects (%) [9]: 6%
Population Membrane Permeable-Phenotype (%) [9]: 1%
Population Mitochondria Different-Phenotype (%) [9]: 6%
Population Mitotic Cells (%) [9]: 45%
Population Normal (%) [9]: 93%
Population Pyknosed Nuclei (%) [9]: 15%
Population Tubulin-Different-Phenotype (%) [9]: 33%
Total Cell Count [9]: 171
Population Apoptotic (%) [10]: 57%
Population Fragmented Nuclei (%) [10]: 34%
Population Healthy Nuclei (%) [10]: 54%
Population Hoechst High Intensity Objects (%) [10]: 3%
Population Membrane Permeable-Phenotype (%) [10]: 8%
Population Mitochondria Different-Phenotype (%) [10]: 2%
Population Mitotic Cells (%) [10]: 42%
Population Normal (%) [10]: 96%
Population Pyknosed Nuclei (%) [10]: 11%
Population Tubulin-Different-Phenotype (%) [10]: 52%
Total Cell Count [10]: 129
Population Apoptotic (%) [11]: 64%
Population Fragmented Nuclei (%) [11]: 21%
Population Healthy Nuclei (%) [11]: 64%
Population Hoechst High Intensity Objects (%) [11]: 4%
Population Membrane Permeable-Phenotype (%) [11]: 0%
Population Mitochondria Different-Phenotype (%) [11]: 2%
Population Mitotic Cells (%) [11]: 35%
Population Normal (%) [11]: 95%
Population Pyknosed Nuclei (%) [11]: 13%
Population Tubulin-Different-Phenotype (%) [11]: 25%
Total Cell Count [11]: 134
Population Apoptotic (%) [12]: 40%
Population Fragmented Nuclei (%) [12]: 43%
Population Healthy Nuclei (%) [12]: 42%
Population Membrane Permeable-Phenotype (%) [12]: 11%
Population Mitochondria Different-Phenotype (%) [12]: 0%
Population Mitotic Cells (%) [12]: 60%
Population Pyknosed Nuclei (%) [12]: 15%
Population Tubulin-Different-Phenotype (%) [12]: 54%
Total Cell Count [12]: 105
